pEC50, pIC50: −log10 of the molar value.
What was measured:
Human betaherpesvirus 5 [1] = experiment: Antiviral activity against human cytomegalovirus AD-169 infected in human HEL cells assessed as inhibition of virus-induced cytopathic effect; assay type: functional, cell-based; settings: Human betaherpesvirus 5, AD-169, HEL
In short: (§1)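 Confluent HEL fibroblast monolayers were inoculated in 96-well plates with 100 CCID50 of virus in the presence of serially varied compound concentrations. Cytopathicity was scored once untreated infected controls reached full CPE.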

[2] = test system: Human immunodeficiency virus 1; experiment: Antiviral activity against HIV1 X4LAI.04 infected in human MT4 cells assessed as decrease in viral replication by p24gag-based luminex assay; assay type: functional, cell-based; settings: Human immunodeficiency virus 1, X4LAI.04, MT4
In short: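 10^6 MT-4 cells were infected with HIV-1 X4LAI.04 (7 ng p24) for 2 h at 37 °C, then washed with PBS and resuspended. Compounds were added and cultures were kept 3 days at 37 °C. Supernatant p24 was measured by bead-based Luminex. Inhibition was calculated as (1 − p24 treated/p24 untreated) × 100, and EC50 was derived from it.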

MT4 = experiment: Cytotoxicity against human MT4 cells assessed as reduction in cell viability by cell counting method; assay type: cell-based
In short: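 MT-4 cultures, untreated or treated, were assessed with an automated cell counter using propidium iodide staining to enumerate total and dead cells.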

CCRF-CEM = experiment: (§2) Cytostatic activity human CEM cells assessed as reduction in cell viability after 72 hrs by cell counting method; assay type: cell-based; settings: ccrf-cem, 72 h
In short: (§3)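 (5–7.5) × 10^? CEM cells per well were grown with compound for 72 h at 37 °C under humidified CO2. Cells were counted in a Coulter counter.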

Human alphaherpesvirus 1 [3] = experiment: Antiviral activity against Herpes simplex virus 1 KOS infected in human HEL cells assessed as inhibition of virus-induced cytopathic effect; assay type: functional, cell-based; settings: Human alphaherpesvirus 1, KOS; in short: as §1
Human alphaherpesvirus 2 = experiment: Antiviral activity against Herpes simplex virus 2 G infected in human HEL cells assessed as inhibition of virus-induced cytopathic effect; assay type: functional, cell-based; settings: Human alphaherpesvirus 2, strain G; in short: as §1
Human alphaherpesvirus 1 [4] = experiment: Antiviral activity against ACV-resistant thymidine kinase deficient Herpes simplex virus 1 KOS infected in human HEL cells assessed as inhibition of virus-induced cytopathic effect; assay type: functional, cell-based; settings: Human alphaherpesvirus 1, KOS; in short: as §1
[5] = Cytotoxicity against human HEL cells assessed as alteration to cell morphology by microscopic analysis; assay type: cell-based
In short: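 Minimal cytotoxic concentration is the compound concentration giving a microscopically visible alteration of HEL cell morphology, scored in the antiviral assay cultures.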

Human betaherpesvirus 5 [6] = experiment: Antiviral activity against human cytomegalovirus Davis infected in human HEL cells assessed as inhibition of virus-induced cytopathic effect; assay type: functional, cell-based; settings: Human betaherpesvirus 5, Davis; in short: as §1
Human alphaherpesvirus 3 [7] = experiment: Antiviral activity against Varicella-Zoster virus OKA infected in human HEL cells assessed as inhibition of virus-induced cytopathic effect; assay type: functional, cell-based; settings: Human alphaherpesvirus 3, strain Oka vaccine
In short: (§4)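 Confluent HEL fibroblast cultures were inoculated with 20 PFU of VZV in the presence of varying compound concentrations. Plaque formation was recorded once untreated infected controls reached completion.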

Human alphaherpesvirus 3 [8] = experiment: Antiviral activity against thymidine kinase deficient Varicella-Zoster virus 07-1 infected in human HEL cells assessed as inhibition of virus-induced cytopathic effect; assay type: functional, cell-based; settings: Human alphaherpesvirus 3, 07-1, HEL; in short: as §4
HEL = experiment: Cytotoxicity against human HEL cells assessed as cell growth inhibition by cell counting method; assay type: cell-based
[9] = Drug metabolism assessed as carboxypeptidase Y (unknown origin)-mediated metabolite 81 peak measured after 15 mins by [31P]-NMR spectroscopic analysis; assay type: ADME; settings: human
[10] = Drug metabolism assessed as carboxypeptidase Y (unknown origin)-mediated metabolite 79 formation measured after 15 mins by [31P]-NMR spectroscopic analysis; assay type: ADME; settings: human
[11] = test system: Human immunodeficiency virus 1; experiment: Antiviral activity against HIV1 X4LAI.04 infected in human tonsillar tissues assessed as inhibition of virus-induced cytopathic effect by p24gag-based luminex assay; assay type: functional; settings: Human immunodeficiency virus 1, X4LAI.04
In short: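 Tonsillectomy tissue blocks of 2–3 mm³ were cultured on collagen sponge gels at the air–liquid interface, 27 blocks per donor per condition. Blocks were pretreated with compound overnight, infected with HIV-1 X4LAI.04 and cultured 12 days, with drug replenished at each medium change every 3 days. Medium p24 was measured by Luminex. Inhibition was calculated against untreated tissue, and EC50 was derived from it.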

[12] = Selectivity index, ratio of IC50 for human MT4 cells to EC50 for HIV1 X4LAI.04; assay type: toxicity; settings: read-out: Ratio IC50/EC50
[13] = Drug metabolism assessed as carboxypeptidase Y (unknown origin)-mediated metabolite 81 peak measured with in 1 hr by [31P]-NMR spectroscopic analysis; assay type: ADME; settings: human
[14] = Drug metabolism assessed as carboxypeptidase Y (unknown origin)-mediated metabolite 81 formation measured after 24 hrs by [31P]-NMR spectroscopic analysis; assay type: ADME; settings: human
[15] = as §2; assay type: cell-based, CCRF-CEM; settings: CEM cells (CCRF-CEM); in short: as §3

Structure (SMILES)	pEC50 (Human betaherpesvirus 5 [1])	pEC50 [2]	pIC50 (MT4)	CC50 (CCRF-CEM) [µM]	pEC50 (Human alphaherpesvirus 1 [3])	pEC50 (Human alphaherpesvirus 2)	pEC50 (Human alphaherpesvirus 1 [4])	MCC [5] [µM]	pEC50 (Human betaherpesvirus 5 [6])	pEC50 (Human alphaherpesvirus 3 [7])	pEC50 (Human alphaherpesvirus 3 [8])	CC50 (HEL) [µM]	Drug metabolism [9]	Drug metabolism [10]	pEC50 [11]	selectivity ratio [12]	Drug metabolism [13]	Drug metabolism [14]	CC50 at 72 h [15] [µM]
C[C@H](NP(=O)(OCC(CO)CCn1cnc2c(=O)[nH]c(N)nc21)Oc1cccc2ccccc12)C(=O)OCc1ccccc1 (stereo partly drawn)	< 4.30	4.68	4.00	138	4.14	4.10	< 4.00	50 to 100	< 4.30	5.03	< 4.30	> 100	Metabolite_Detected	Metabolite_Detected	–	–	–	–	–
Nc1nc(Cl)c2ncn(CCC(CO)CO)c2n1	< 4.30	< 3.82	< 3.82	400	< 4.00	< 4.00	< 4.00	50 to 100	< 4.30	< 4.30	< 4.30	> 100	–	–	< 4.22	–	–	–	–
COc1nc(N)nc2c1ncn2CCC(CO)CO	< 4.30	< 3.82	< 3.82	246	< 4.00	< 4.00	< 4.00	50 to 100	< 4.30	4.64	< 4.30	> 100	–	–	< 4.52	–	–	–	–
Nc1nc(O)c2ncn(CSC(CO)CO)c2n1	< 4.30	< 3.82	< 3.82	> 500	6.40	6.30	5.80	50 to 100	4.39	5.16	< 4.30	> 100	–	–	< 4.52	–	–	–	–
COc1nc(N)nc2c1ncn2CCC(CO)COP(=O)(N[C@@H](C)C(=O)OCc1ccccc1)Oc1ccccc1 (stereo partly drawn)	4.50	5.96	4.64	32	4.41	4.54	4.41	50 to 100	5.10	4.77	4.65	≥ 83	–	–	6.05	2.1	–	–	–
CC(=O)OCC(CO)OCn1cnc2c(Cl)nc(N)nc21 (stereo not drawn)	–	< 3.82	< 3.82	≥ 250	–	–	–	–	–	–	–	–	–	–	< 5.00	–	–	–	–
CC(C)OC(=O)[C@H](C)NP(=O)(OCC(CO)OCn1cnc2c(=O)[nH]c(N)nc21)Oc1cccc2ccccc12 (stereo partly drawn)	< 4.30	4.40	3.82	35	5.70	5.52	≤ 4.12	> 100	5.17	≤ 4.63	≤ 4.97	> 50	–	–	–	–	Metabolite_Detected	Metabolite_Notdetected	–
C[C@H](NP(=O)(OCC(COP(=O)(N[C@@H](C)C(=O)OCc1ccccc1)Oc1ccccc1)SCn1cnc2c(=O)[nH]c(N)nc21)Oc1ccccc1)C(=O)OCc1ccccc1 (stereo partly drawn)	< 4.30	4.62	4.68	77	< 4.00	< 4.00	< 4.00	50 to 100	< 4.30	4.64	< 4.30	> 100	–	–	< 5.52	–	–	–	–
Nc1nc(O)c2ncn(COC(CO)CO)c2n1 [GANCICLOVIR]	–	< 4.30	< 4.30	–	–	7.40	–	100 to 350	–	–	–	273	–	–	5.30	–	–	–	> 100
C[C@H](NP(=O)(OCC(CO)CCn1cnc2c(=O)[nH]c(N)nc21)Oc1ccccc1)C(=O)OCc1ccccc1 (stereo partly drawn)	< 4.30	5.00	< 3.82	> 250	5.10	4.80	≤ 4.00	50 to 100	< 4.30	5.59	4.35	> 100	–	–	< 4.70	–	–	–	–
COc1nc(N)nc2c1ncn2CCC(COP(=O)(N[C@@H](C)C(=O)OCc1ccccc1)Oc1ccccc1)COP(=O)(N[C@@H](C)C(=O)OCc1ccccc1)Oc1ccccc1 (stereo partly drawn)	< 4.30	4.92	4.70	19	4.00	< 4.00	4.00	50 to 100	4.43	4.66	4.70	25	–	–	–	–	–	–	–
C[C@H](NP(=O)(OCC(CO)OCn1cnc2c(=O)[nH]c(N)nc21)Oc1cccc2ccccc12)C(=O)OCc1ccccc1 (stereo partly drawn)	5.02	5.10	4.00	–	6.40	6.30	5.52	> 100	5.19	5.02	4.55	–	–	–	4.96	–	–	–	–
CC(C)(NP(=O)(OCC(CO)OCn1cnc2c(=O)[nH]c(N)nc21)Oc1ccccc1)C(=O)OCc1ccccc1 (stereo not drawn)	4.41	< 3.82	< 3.82	> 100	7.05	6.52	6.82	50 to 100	4.80	5.14	5.48	> 100	–	–	–	–	–	–	–
CC(C)OC(=O)[C@H](C)NP(=O)(OCC(COP(=O)(N[C@@H](C)C(=O)OC(C)C)Oc1cccc2ccccc12)OCn1cnc2c(=O)[nH]c(N)nc21)Oc1cccc2ccccc12 (stereo partly drawn)	4.79	5.07	5.22	> 100	5.92	5.85	≤ 4.14	≥ 100	5.57	5.38	5.96	> 50	–	–	–	–	–	–	–
CC(C)(NP(=O)(OCC(CCn1cnc2c(=O)[nH]c(N)nc21)COP(=O)(NC(C)(C)C(=O)OCc1ccccc1)Oc1cccc2ccccc12)Oc1cccc2ccccc12)C(=O)OCc1ccccc1 (stereo not drawn)	< 4.30	< 3.82	< 3.82	> 250	< 4.70	< 4.70	< 4.70	50 to 100	< 4.30	< 4.30	< 4.30	> 100	–	–	–	–	–	–	–
CCOC(=O)[C@H](C)NP1(=O)OCC(OCn2cnc3c(=O)[nH]c(N)nc32)CO1 (stereo partly drawn)	–	4.66	< 3.82	–	–	–	–	–	–	–	–	–	–	–	5.34	–	–	–	–
CCC(C)(C)COC(=O)[C@H](C)NP(=O)(OCC(CO)CCn1cnc2c(OC)nc(N)nc21)Oc1cccc2ccccc12 (stereo partly drawn)	4.37	4.62	4.77	18	4.96	5.00	≤ 4.70	50 to 100	< 4.30	5.36	5.01	28	–	–	–	–	–	–	–
Nc1nc2c(ncn2CCC(CO)CO)c(=O)[nH]1 [PENCICLOVIR]	< 4.30	< 3.82	< 3.82	–	–	–	5.40	> 100	< 4.30	–	4.99	> 100	–	–	4.96	–	–	–	–
CC(C)(NP(=O)(OCC(CO)OCn1cnc2c(=O)[nH]c(N)nc21)Oc1cccc2ccccc12)C(=O)OCc1ccccc1 (stereo not drawn)	5.18	5.00	4.59	> 100	6.22	6.07	5.85	50 to 100	5.31	4.89	< 4.30	> 100	–	–	–	–	–	–	–

Source: ChEMBL document CHEMBL4017507 (J Med Chem, 2017)
